The target in one experiment is Leukotriene B4 receptor (Homo sapiens, UniProt Q9NPC1+Q15722). Kind of experiment: Inhibition of binding of [3H]LTB4 (1 nM) to intact human polymorphonuclear leukocytes (PMNs). A digest of the protocol: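 Intact donor PMNs (10^6 cells) in Ca2+/Mg2+-free HBSS with 5 mM HEPES, incubated 20 min at 4 °C with 1 nM [3H]LTB4 (7.4 TBq/mmol), with or without competitors at various concentrations. Bound label measured by filtration. […] Screening at 10 μM.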

The nature of experiment [1]: (§1) Inhibition of LTB4 induced chemotaxis of isolated human PMNs. In kind it is functional. A digest of the protocol: (§2)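 Human PMNs from healthy donors' heparinized blood, isolated by dextran sedimentation, Ficoll and hypotonic lysis. Cells labeled with 51Cr (1 μCi/10^6 cells, 1 h, 37 °C), resuspended at 10^7 cells/mL in Hank's buffer with 1% BSA. LTB4 plus competitors in lower Boyden–Keller chamber, two 3 μm cellulose nitrate filters, 150 min at 37 °C, 5% CO2. Lower-filter radioactivity counted, expressed as percent of control. pKB from n experiments.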

For the next experiment, the species on record is Homo sapiens. Described as §1. In kind it is functional. An outline of the steps: as §2

By IC50 is commonly meant the concentration at which inhibition is half-maximal. `CN(C)OC(=O)/C=C1/CCC[C@H](/C=C/C(O)CCCCc2ccccc2)C1` (some centres undefined) displayed a 50% inhibitory concentration (IC50) at Leukotriene B4 receptor of 7 µM. Regarding `CN(C)OC(=O)/C=C1/CCC[C@@H](/C=C/C(O)CCCCc2ccccc2)C1` (some centres undefined), the half-inhibitory concentration (IC50) on Leukotriene B4 receptor is 1 µM. What is called pKB is the KB on a negative log10 scale, so that one unit is a factor of ten. A lower pKB goes with a large KB. Turning to `CCCCCC(O)/C=C/[C@H]1CCC[C@@](O)(CC(=O)[O-])C1.[Na+]` (stereo in doubt; 2b), the pKB in experiment [1] was 5.1. At Leukotriene B4 receptor, this compound displayed an IC50 of 8 µM. As to `O=C([O-])/C=C1/CCC[C@H](/C=C/C(O)CCCCc2ccccc2)C1.[Na+]` (stereo in doubt; form 1), on Leukotriene B4 receptor, the IC50 was greater than 10 µM. As for `CCCCCCCCC(O)/C=C/[C@H]1CCC[C@@](O)(CC(=O)[O-])C1.[Na+]` (stereo in doubt; 4a), the IC50 at Leukotriene B4 receptor is greater than 10 µM.

On to `CN(C)C(=O)C[C@]1(O)CCC[C@H](/C=C/C(F)CCCCc2ccccc2)C1` (stereo in doubt; 16b), for which the IC50 on Leukotriene B4 receptor is 6.5 µM. In experiment [1], `CN(C)OC(=O)C[C@@]1(O)CCC[C@H](/C=C/C(O)CCCCc2ccccc2)C1` (some centres undefined) yielded a pKB of 6.91. On Leukotriene B4 receptor, the IC50 turned out to be 0.08 µM.

`O=C([O-])C[C@]1(O)CCC[C@H](CCC(O)CCCCc2ccccc2)C1.[Na+]` (some centres undefined) returned a concentration for half-maximal inhibition (IC50) at Leukotriene B4 receptor of 5.3 µM. On to `O=C([O-])C[C@@]1(O)CCC[C@H](/C=C/C(O)CCCCc2ccccc2)C1.[Na+]` (stereo in doubt; 3c), for which the half-maximal inhibitory concentration (IC50) at Leukotriene B4 receptor is greater than 10 µM. Same read-out and setting: next, `CCCCCC(O)/C=C/[C@H]1CCC[C@@](O)(CC(=O)[O-])C1.[Na+]` (stereo in doubt; 2a): greater than 10 µM; `O=C([O-])C[C@@H]1CCC[C@H](CCC(O)CCCCc2ccccc2)C1.[Na+]` (some centres undefined): 2.6 µM; `CN(C)C(=O)C[C@]1(O)CCC[C@H](/C=C/C(F)CCCCc2ccccc2)C1` (stereo in doubt; 16 a): 2 µM. Consider `CN(C)C(=O)C[C@]1(O)CCC[C@H](/C=C/[C@H](O)CCCCc2ccccc2)C1`, for which the IC50 at Leukotriene B4 receptor is greater than 10 µM. On to `O=C([O-])/C=C1/CCC[C@H](/C=C/C(O)CCCCc2ccccc2)C1.[Na+]` (stereo in doubt; 10a), for which, on Leukotriene B4 receptor, the IC50 was greater than 10 µM. With `O=C([O-])C[C@@]1(O)CCC[C@H](/C=C/C(O)CCCCc2ccccc2)C1.[Na+]` (stereo in doubt; 3d), in experiment [1], the negative logarithm of the KB (pKB) was found to be 6.31. The compound further had an IC50 on Leukotriene B4 receptor of 1.5 µM. In the case of `CCCCCC(O)/C=C/[C@H]1CCC[C@](O)(CC(=O)[O-])C1.[Na+]` (stereo in doubt; 2d), the pKB in the experiment filed under Homo sapiens came to 5.25. The compound further had a 50% inhibitory concentration (IC50) at Leukotriene B4 receptor of 10 µM. For `CN(C)C(=O)C[C@]1(O)CCC[C@H](/C=C/C(C)(O)CCCCc2ccccc2)C1` (stereo in doubt; form 1), the IC50 at Leukotriene B4 receptor is 4.5 µM. In the case of `CCCCCCCCC(O)/C=C/[C@H]1CCC[C@](O)(CC(=O)[O-])C1.[Na+]` (stereo in doubt; 4c), the IC50 on Leukotriene B4 receptor was 4 µM. Take `CCCCCCCCC(O)/C=C/[C@H]1CCC[C@@](O)(CC(=O)[O-])C1.[Na+]` (stereo in doubt; 4b): the pKB in the experiment filed under Homo sapiens was 6.42. The IC50 on Leukotriene B4 receptor was 0.9 µM. The compound `O=C([O-])C[C@]1(O)CCC[C@H](/C=C/C(O)(CCCCc2ccccc2)CC(=O)O)C1.[Na+]` (some centres undefined) displayed an IC50 at Leukotriene B4 receptor greater than 10 µM. Regarding `CCCCCC(O)/C=C/[C@H]1CCC[C@](O)(CC(=O)[O-])C1.[Na+]` (stereo in doubt; 2c), the IC50 on Leukotriene B4 receptor is greater than 10 µM.

In the case of `O=C([O-])C[C@]1(O)CCC[C@H](/C=C/C(=O)CCCCc2ccccc2)C1.[Na+]`, the IC50 on Leukotriene B4 receptor was greater than 10 µM. Compound `O=C([O-])/C=C1\CCC[C@H](/C=C\C(O)CCCCc2ccccc2)C1.[Na+]` (some centres undefined) returned an IC50 on Leukotriene B4 receptor of 1.3 µM.

Turning to `CN(C)C(=O)C[C@]1(O)CCC[C@H](/C=C/[C@@H](O)CCCCc2ccccc2)C1`, the negative-log KB (pKB) in experiment [1] was 7.5. Also, the 50% inhibitory concentration (IC50) on Leukotriene B4 receptor worked out at 0.04 µM.

`O=C([O-])/C=C1/CCC[C@H](/C=C/C(O)CCCCc2ccccc2)C1.[Na+]` (stereo in doubt; form 2) came in with an IC50 on Leukotriene B4 receptor of 0.5 µM. `CCCCCCCCC(O)/C=C/[C@H]1CCC[C@](O)(CC(=O)[O-])C1.[Na+]` (stereo in doubt; 4d): the IC50 at Leukotriene B4 receptor worked out at 2.5 µM. Take `O=C([O-])C[C@]1(O)CCC[C@H](/C=C/C(O)CCCCc2ccccc2)C1.[Na+]` (stereo in doubt; 3b): the pKB in experiment [1] is reported as 6.57. In addition, on Leukotriene B4 receptor, the half-inhibitory concentration (IC50) is 0.8 µM. On Leukotriene B4 receptor, `CN(C)C(=O)C[C@]1(O)CCC[C@H](/C=C/C(C)(O)CCCCc2ccccc2)C1` (stereo in doubt; 15b) gave an IC50 of 7 µM. With `O=C([O-])C[C@]1(O)CCC[C@H](/C=C/C(O)CCCCc2ccccc2)C1.[Na+]` (stereo in doubt; 3a), the IC50 at Leukotriene B4 receptor was greater than 10 µM.

`CC(=O)OC(/C=C/[C@H]1CCC/C(=C/C(=O)N(C)C)C1)CCCCc1ccccc1` (some centres undefined) displayed an IC50 at Leukotriene B4 receptor greater than 10 µM. The same measure, in the same setting: for `CN(C)C(=O)C[C@]1(O)CCC[C@H](/C=C/C(C)(O)CCCCc2ccccc2)C1` (stereo in doubt; form 2) the value was greater than 10 µM. Same read-out and setting: for `CN(C)OC(=O)C[C@]1(O)CCC[C@H](/C=C/C(O)CCCCc2ccccc2)C1` (some centres undefined) the value was greater than 10 µM.

Values taken from ChEMBL document CHEMBL1132545, “Synthesis and structure-activity relationships of new 1, 3-disubstituted cyclohexanes as structurally rigid leukotriene B(4) receptor antagonists” (J Med Chem, 1999).
